ChEMBL document CHEMBL1126057, “Highly water-soluble lipophilic prodrugs of the anti-HIV nucleoside analogue 2',3'-dideoxycytidine and its 3'-fluoro derivative” (J Med Chem, 1992)
Values after ≈ are worked out from the molar mass of the structure shown. One block for each compound: values may come before it.

Key:
[1] = The compound was tested for the antiviral activity against Rauscher murine leukemia virus; assay type: functional; conditions: Mus musculus; read-out: ED50 (the source's name)
Outline: (§1)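 UV-XC plaque reduction assay for Rauscher murine leukemia virus in SC-1 cells in culture, in vitro. Value is the concentration (µM) producing 50% antiviral effect.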

[2] = The compound was tested for the cytotoxicity against Rauscher murine leukemia virus; assay type: functional, Mus musculus
Outline: (§2)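 Cytotoxicity in the same cell cultures as the antiviral assays, measured as 50% growth inhibition by tetrazolium dye assay. Value is the concentration (µM) producing 50% cytotoxicity.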

[3] = Water solubility of the compound.; assay type: ADME; conditions: read-out: S
Outline: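 Solubility in double-distilled water at room temperature, in mg/mL.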

[4] = Partition coefficient (P); conditions: octanol/water
[5] = pKa value of the compound.; assay type: physicochemical
Outline: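 pKa determined by UV spectroscopy at room temperature.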

[6] = system: CCRF-CEM; assay: The compound was tested for the cytotoxicity against HIV from CEM-IW human lymphocyte; assay type: functional, cell-based; outline: as §2
[7] = system: CCRF-CEM; assay: The compound was tested for the antiviral activity against HIV from CEM-IW human lymphocyte,; assay type: functional; conditions: read-out: ED50 (the source's name)
Outline: (§3)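 CEM-IW human lymphocytes in culture; reduction of HIV cytopathic effect. Value is the concentration (µM) producing 50% antiviral effect.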

[8] = Half-life in potassium phosphate buffered saline(PBS) at 37 degree C.; assay type: ADME
Outline: (§4)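 Prodrug at 5 × 10^-5 M in PBS, pH 7.4, incubated at 37 °C. A317 read at regular intervals. Pseudo-first-order rate constant taken from the slope of ln(absorbance) vs time, then converted to t1/2.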

[9] = Half-life in potassium phosphate buffered saline (PBS) at 37 degree C.; assay type: ADME; outline: as §4
[10] = Half-life in 1N HCl at 37 degree C.; assay type: ADME
Outline: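 Diisopropylamino prodrugs at 5 × 10^-5 M in 1 N HCl at 37 °C. Absorbance at 317 nm recorded at regular intervals. ln(absorbance) vs time plotted; slope gives the pseudo-first-order hydrolysis rate constant, from which t1/2 was calculated.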

[11] = The compound was tested for the antiviral activity against Rauscher murine leukemia virus in SC-1 cells; assay type: functional; conditions: Mus musculus, read-out: ED50 (the source's name); outline: as §1
[12] = Half-life in 10% serum solution at 37 degree C.; assay type: ADME, cell-free
Outline: (§5)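 Diisopropylamino prodrugs diluted from 10^-2 M stock into human serum, made up with buffer to 10% or 20% serum, or mixed with serum to 90% serum. Incubated at 37 °C; 50-µL aliquots withdrawn at intervals, diluted with buffer, A317 read. Half-life taken from the pseudo-first-order rate constant, i.e. the slope of ln(absorbance) vs time.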

[13] = Half-life in 90% serum solution at 37 degree C.; assay type: ADME, cell-free; outline: as §5
[14] = Half-life in 20% serum solution at 37 degree C.; assay type: ADME, cell-free; outline: as §5
[15] = The compound was tested for the cytotoxicity in SC-1 cells; conditions: Mus musculus
[16] = system: CCRF-CEM; assay: The compound was tested for the antiviral activity against HIV from CEM-IW human lymphocyte; assay type: functional; conditions: read-out: ED50 (the source's name); outline: as §3
[17] = Half-life in potassium phosphate buffered saline (PBS) at 37 degree C(0% serum solution).; assay type: ADME; outline: as §4

Compound: CCN(/C=N\c1ccn(C2CCC(CO)O2)c(=O)n1)CC (stereo unspecified)
- half-life [8]: 8.67 h
- P [4]: -0.059

Compound: O=c1nc(/N=C\N2CCOCC2)ccn1C1CCC(CO)O1 (stereo unspecified)
- half-life [8]: 3.92 h
- P [4]: -0.967

Compound: CC(C)N(/C=N\c1ccn(C2CCC(CO)O2)c(=O)n1)C(C)C (stereo unspecified)
- half-life [10]: 3.9 h
- EC50 [1]: 20.6 µM
- IC50 [2]: > 1000 µM
- solubility [3]: > 300 mg/mL
- P [4]: 0.724
- pKa [5]: 5.28
- half-life [12]: 47.3 h
- IC50 [6]: > 200 µM
- half-life [13]: 65.6 h
- half-life [17]: 47.5 h
- half-life [14]: 51.2 h
- EC50 [7]: 0.065 µM

Compound: CCCN(/C=N\c1ccn(C2CCC(CO)O2)c(=O)n1)CCC (stereo unspecified)
- half-life [8]: 13.1 h
- P [4]: 0.948

Compound: O=c1nc(/N=C\N2CCCCC2)ccn1C1CCC(CO)O1 (stereo unspecified)
- half-life [8]: 6.4 h
- P [4]: 0.057

Compound: O=c1nc(/N=C\N2CCCC2)ccn1C1CCC(CO)O1 (stereo unspecified)
- half-life [8]: 2.13 h
- P [4]: -0.467

Compound: Nc1ccn([C@H]2CC[C@@H](CO)O2)c(=O)n1 [ZALCITABINE]
- EC50 [1]: 2.2 µM
- IC50 [2]: > 1000 µM
- solubility [3]: 78 mg/mL (≈ 369 mM)
- pKa [5]: 4.42

Continued, in another order:

- EC50 [1]: 158 µM
- solubility [3]: 15 mg/mL (≈ 65.4 mM)
- P [4]: -0.893
- pKa [5]: 4.22
- EC50 [7]: 0.16 µM
Compound: Nc1ccn(C2CC(F)C(CO)O2)c(=O)n1 (stereo unspecified)
- IC50 [2]: > 1000 µM
- IC50 [6]: > 3200 µM

- half-life [9]: 3.8 h
- P [4]: -0.951
Compound: CN(C)/C=N\c1ccn(C2CCC(CO)O2)c(=O)n1 (stereo unspecified)

- half-life [8]: 3.74 h
- P [4]: -0.676
Compound: O=c1nc(/N=C\N2CCOCC2)ccn1C1CC(F)C(CO)O1 (stereo unspecified)

- half-life [8]: 15.6 h
Compound: CCCN(/C=N\c1ccn(C2CC(F)C(CO)O2)c(=O)n1)CCC (stereo unspecified)

- half-life [10]: 5.8 h
- EC50 [11]: 518 µM
- solubility [3]: 25 mg/mL (≈ 73.4 mM)
- half-life [8]: 52.1 h
- pKa [5]: 5.13
- half-life [12]: 52.4 h
- half-life [13]: 86.7 h
- half-life [14]: 56.5 h
- EC50 [7]: 0.675 µM
Compound: CC(C)N(/C=N\c1ccn(C2CC(F)C(CO)O2)c(=O)n1)C(C)C (stereo unspecified)
- IC50 [6]: > 200 µM
- IC50 [15]: > 1000 µM

- half-life [8]: 2.57 h
- P [4]: -0.162
Compound: O=c1nc(/N=C\N2CCCC2)ccn1C1CC(F)C(CO)O1 (stereo unspecified)

- half-life [8]: 6.3 h
- P [4]: 0.358
Compound: O=c1nc(/N=C\N2CCCCC2)ccn1C1CC(F)C(CO)O1 (stereo unspecified)

- EC50 [11]: 214 µM
- half-life [8]: 4.66 h
- P [4]: -0.64
- EC50 [16]: 0.23 µM
Compound: CN(C)/C=N\c1ccn(C2CC(F)C(CO)O2)c(=O)n1 (stereo unspecified)
- IC50 [6]: > 200 µM
- IC50 [15]: > 1000 µM

- half-life [8]: 10.2 h
- P [4]: 0.227
Compound: CCN(/C=N\c1ccn(C2CC(F)C(CO)O2)c(=O)n1)CC (stereo unspecified)
